Measurements from ChEMBL document CHEMBL5257036, “Benzophenone-nucleoside derivatives as telomerase inhibitors: Design, synthesis and anticancer evaluation in vitro and in vivo” (Eur J Med Chem, 2016).
One block for each molecule: values may come before it. The source made the active and inactive calls. The calls are words filed in the database; no cut-off is given here.

Tests used:
[1] = biological target: T1, Telomerase reverse transcriptase (Homo sapiens, UniProt O14746); assay: Inhibition of telomerase activity in human SGC-7901 cells at 0.082 to 60 ug/mL incubated for 24 hrs by TRAP-PCR-ELISA assay; conditions: dose 0.082-60 ug/mL
HeLa = assay: Antiproliferative activity against human HeLa cells measured after 48 hrs by MTT assay; assay type: functional, cell-based
How it was run: (§1)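 Cells grown to log phase in RPMI 1640 with 10% FBS, seeded at 3 × 10⁴ cells/mL, and preincubated 24 h at 37 °C, 5% CO₂. Compounds were added at pre-set concentrations to 6 wells each, with doxorubicin as reference, and exposed for 48 h. MTT was then added and absorbance read at 570 nm.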

SMMC-7721 = assay: Antiproliferative activity against human SMMC-7721 cells measured after 48 hrs by MTT assay; assay type: functional, cell-based; conditions: SMMC-7721, 48 h
How it was run: as §1

HepG2 [2] = assay: Antiproliferative activity against human HepG2 cells measured after 48 hrs by MTT assay; assay type: functional, cell-based; conditions: HepG2, 48 h
How it was run: as §1

SGC-7901 [3] = assay: Antiproliferative activity against human SGC-7901 cells measured after 48 hrs by MTT assay; assay type: functional, cell-based; conditions: SGC-7901, 48 h
How it was run: as §1

[4] = biological target: T1, Telomerase reverse transcriptase; assay: Inhibition of telomerase activity in human SGC-7901 cells incubated for 24 hrs by TRAP-PCR-ELISA assay; assay type: cell-based
How it was run: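 Extract was mixed with TRAP reaction mix, incubated 25 °C for 30 min, then 35 PCR cycles (94/50/72 °C). Products detected by anti-DIG-peroxidase ELISA at 490 nm; mean ± SD.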

SGC-7901 [5] = assay: Induction of cell cycle arrest in human SGC-7901 cells assessed as accumulation in G2 phase at 2 uM incubated for 48 hrs by PI staining based flow cytometry analysis (reference value: 24.6%); assay type: functional
SGC-7901 [6] = assay: Induction of cell cycle arrest in human SGC-7901 cells assessed as accumulation in G1 phase at 2 uM incubated for 48 hrs by PI staining based flow cytometry analysis (reference value: 38.1%); assay type: functional
SGC-7901 [7] = assay: Induction of cell cycle arrest in human SGC-7901 cells assessed as accumulation in S phase at 1 uM incubated for 48 hrs by PI staining based flow cytometry analysis (reference value: 37.4%); assay type: functional
SGC-7901 [8] = assay: Induction of cell cycle arrest in human SGC-7901 cells assessed as accumulation in G2 phase at 1 uM incubated for 48 hrs by PI staining based flow cytometry analysis (reference value: 24.6%); assay type: functional
SGC-7901 [9] = assay: Induction of cell cycle arrest in human SGC-7901 cells assessed as accumulation in G1 phase at 1 uM incubated for 48 hrs by PI staining based flow cytometry analysis (reference value: 38.1%); assay type: functional
SGC-7901 [10] = assay: Induction of apoptosis in human SGC-7901 cells assessed as late apoptotic cells at 4 uM incubated for 48 hrs by Annexin V-FITC/propidium iodide staining based flow cytometry (reference value: 1.11%); assay type: functional
How it was run: (§2)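 SGC-7901 cells treated 48 h at three concentrations; untreated cells served as control. Harvested cells were suspended in annexin-binding buffer (1 × 10⁶ cells/mL), incubated with annexin V-FITC for 15 min, then PI for 5 min at 4 °C in the dark, and analysed immediately by flow cytometry. Quadrants scored necrotic/late apoptotic, early apoptotic and normal cells. At least 3 runs.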

SGC-7901 [11] = assay: Induction of apoptosis in human SGC-7901 cells assessed as early apoptotic cells at 4 uM incubated for 48 hrs by Annexin V-FITC/propidium iodide staining based flow cytometry (reference value: 2.12%); assay type: functional
How it was run: as §2

SGC-7901 [12] = assay: Induction of apoptosis in human SGC-7901 cells assessed as viable cells at 4 uM incubated for 48 hrs by Annexin V-FITC/propidium iodide staining based flow cytometry (reference value: 96.7%); assay type: functional; conditions: read-out: Activity
How it was run: as §2

SGC-7901 [13] = assay: Induction of apoptosis in human SGC-7901 cells assessed as necrotic cells at 2 uM incubated for 48 hrs by Annexin V-FITC/propidium iodide staining based flow cytometry (reference value: 0.067%); assay type: functional
How it was run: as §2

SGC-7901 [14] = assay: Induction of apoptosis in human SGC-7901 cells assessed as late apoptotic cells at 2 uM incubated for 48 hrs by Annexin V-FITC/propidium iodide staining based flow cytometry (reference value: 1.11%); assay type: functional
How it was run: as §2

SGC-7901 [15] = assay: Induction of apoptosis in human SGC-7901 cells assessed as early apoptotic cells at 2 uM incubated for 48 hrs by Annexin V-FITC/propidium iodide staining based flow cytometry (reference value: 2.12%); assay type: functional
How it was run: as §2

SGC-7901 [16] = assay: Induction of apoptosis in human SGC-7901 cells assessed as viable cells at 2 uM incubated for 48 hrs by Annexin V-FITC/propidium iodide staining based flow cytometry (reference value: 96.7%); assay type: functional; conditions: read-out: Activity
How it was run: as §2

SGC-7901 [17] = assay: Induction of apoptosis in human SGC-7901 cells assessed as necrotic cells at 1 uM incubated for 48 hrs by Annexin V-FITC/propidium iodide staining based flow cytometry (reference value: 0.067%); assay type: functional
How it was run: as §2

SGC-7901 [18] = assay: Induction of apoptosis in human SGC-7901 cells assessed as late apoptotic cells at 1 uM incubated for 48 hrs by Annexin V-FITC/propidium iodide staining based flow cytometry (reference value: 1.11%); assay type: functional
How it was run: as §2

SGC-7901 [19] = assay: Induction of apoptosis in human SGC-7901 cells assessed as early apoptotic cells at 1 uM incubated for 48 hrs by Annexin V-FITC/propidium iodide staining based flow cytometry (reference value: 2.12%); assay type: functional
How it was run: as §2

SGC-7901 [20] = assay: Induction of apoptosis in human SGC-7901 cells assessed as viable cells at 1 uM incubated for 48 hrs by Annexin V-FITC/propidium iodide staining based flow cytometry (reference value: 96.7%); assay type: functional; conditions: read-out: Activity
How it was run: as §2

SGC-7901 [21] = assay: Induction of apoptosis in human SGC-7901 cells assessed as necrotic cells at 4 uM incubated for 48 hrs by Annexin V-FITC/propidium iodide staining based flow cytometry (reference value: 0.067%); assay type: functional
How it was run: as §2

SGC-7901 [22] = assay: Induction of mitochondrial membrane potential loss in human SGC-7901 cells assessed as increase in green fluorescence intensity at 1 to 4 uM incubated for 48 hrs by JC-1 staining based flow cytometry; assay type: functional, cell-based; conditions: dose 1-4 µM
How it was run: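 Gastric cancer cells seeded at 2 × 10⁵ per well and treated 48 h at […]. Cells were detached with 0.5% trypsin, stained with JC-1 for 0.5 h at 37 °C, 5% CO₂ in the dark, washed twice in JC-1 buffer, and analysed by flow cytometry. Read-out was red aggregate versus green monomer fluorescence. At least 3 runs.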

SGC-7901 [23] = assay: Induction of cell cycle arrest in human SGC-7901 cells assessed as accumulation in S phase at 2 uM incubated for 48 hrs by PI staining based flow cytometry analysis (reference value: 37.4%); assay type: functional
SGC-7901 [24] = assay: Induction of cell cycle arrest in human SGC-7901 cells assessed as accumulation in G1 phase at 4 uM incubated for 48 hrs by PI staining based flow cytometry analysis (reference value: 38.1%); assay type: functional
SGC-7901 [25] = assay: Induction of cell cycle arrest in human SGC-7901 cells assessed as accumulation in G2 phase at 4 uM incubated for 48 hrs by PI staining based flow cytometry analysis (reference value: 24.6%); assay type: functional
SGC-7901 [26] = assay: Induction of cell cycle arrest in human SGC-7901 cells assessed as accumulation in S phase at 4 uM incubated for 48 hrs by PI staining based flow cytometry analysis (reference value: 37.4%); assay type: functional
CCRF S-180 [27] = assay: Antitumor activity against mouse S180 cells allografted in Kunming mouse assessed as reduction in tumor weight at 60 mg/kg, po administered once daily for consecutive 10 days (reference value: 2.02+/-0.19g); assay type: functional; conditions: time 10 day
How it was run: (§3)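 Kunming mice (SPF, male or female, 20 ± 2 g) inoculated subcutaneously in the right front armpit with seven-day-old ascites (0.2 mL, 2 × 10⁶ cells). After 24 h, randomized into groups of 10 and weighed. Dosed by oral gavage at 60 mg/kg/day or given normal saline (10 mL/kg) once daily for ten days. Killed on day 11 and tumors weighed. Inhibition rate = (Wcontrol − Wtreated)/Wcontrol × 100%.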

HepG2 [28] = assay: Antitumor activity against human HepG2 cells xenografted in Kunming mouse assessed as reduction in tumor weight at 60 mg/kg, po administered once daily for consecutive 10 days (reference value: 2.01+/-0.09g); assay type: functional; conditions: time 10 day
How it was run: as §3

CCRF S-180 [29] = assay: Antitumor activity against mouse S180 cells allografted in Kunming mouse assessed as tumor growth inhibition at 60 mg/kg, po administered once daily for consecutive 10 days; assay type: functional; conditions: CCRF S-180, 240 h, time 10 day, read-out: TGI
How it was run: as §3

HepG2 [30] = assay: Antitumor activity against human HepG2 cells xenografted in Kunming mouse assessed as tumor growth inhibition at 60 mg/kg, po administered once daily for consecutive 10 days; assay type: functional; conditions: HepG2, 240 h, time 10 day, read-out: TGI
How it was run: as §3

[31] = Toxicity in Kunming mouse allografted with mouse S180 cells assessed as body weight at 60 mg/kg, po administered once daily for consecutive 10 days (reference value: 19.38 to 19.99g); assay type: organism-based, CCRF S-180; conditions: in vivo, 240 h, time 10 day
How it was run: as §3

[32] = Toxicity in Kunming mouse xenografted with […] cells assessed as body weight at 60 mg/kg, po administered once daily for consecutive 10 days (reference value: 19.15 to 19.87g); assay type: organism-based; conditions: in vivo, 240 h, time 10 day
How it was run: as §3

T1 sequence (O14746 whole entry): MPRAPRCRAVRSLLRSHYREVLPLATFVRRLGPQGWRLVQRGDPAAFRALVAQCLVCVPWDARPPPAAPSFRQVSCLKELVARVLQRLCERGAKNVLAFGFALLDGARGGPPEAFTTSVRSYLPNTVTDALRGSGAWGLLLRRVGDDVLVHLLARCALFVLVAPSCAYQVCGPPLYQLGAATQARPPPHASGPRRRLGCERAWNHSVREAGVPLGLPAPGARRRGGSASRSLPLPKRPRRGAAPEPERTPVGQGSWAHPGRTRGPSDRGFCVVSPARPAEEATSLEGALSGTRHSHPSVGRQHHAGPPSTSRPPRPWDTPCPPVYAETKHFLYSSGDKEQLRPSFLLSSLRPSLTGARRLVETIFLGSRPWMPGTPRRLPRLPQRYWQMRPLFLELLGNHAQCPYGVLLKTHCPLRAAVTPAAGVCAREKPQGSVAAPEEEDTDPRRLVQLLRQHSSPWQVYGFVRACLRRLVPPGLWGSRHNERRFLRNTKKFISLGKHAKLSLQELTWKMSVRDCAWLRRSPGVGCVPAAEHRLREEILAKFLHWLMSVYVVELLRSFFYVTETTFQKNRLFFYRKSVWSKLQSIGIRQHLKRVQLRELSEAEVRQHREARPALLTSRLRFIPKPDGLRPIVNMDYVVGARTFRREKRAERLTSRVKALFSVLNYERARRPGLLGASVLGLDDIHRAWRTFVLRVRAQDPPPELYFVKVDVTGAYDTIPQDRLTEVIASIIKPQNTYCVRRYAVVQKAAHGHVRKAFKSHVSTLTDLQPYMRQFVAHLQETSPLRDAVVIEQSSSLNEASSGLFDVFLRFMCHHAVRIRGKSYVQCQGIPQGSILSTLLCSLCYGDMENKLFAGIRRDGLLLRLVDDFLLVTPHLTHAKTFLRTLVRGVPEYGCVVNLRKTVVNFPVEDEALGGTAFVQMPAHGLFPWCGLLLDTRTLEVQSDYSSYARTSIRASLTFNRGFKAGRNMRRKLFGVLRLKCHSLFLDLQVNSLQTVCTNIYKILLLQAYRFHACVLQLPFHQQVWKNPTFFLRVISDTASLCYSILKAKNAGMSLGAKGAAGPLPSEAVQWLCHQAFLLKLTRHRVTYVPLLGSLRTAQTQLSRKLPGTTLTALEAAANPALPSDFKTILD

inhibition [1]: inactive
SMILES: COc1ccc(C(=O)c2cc(Br)ccc2Cl)cc1OCC(=O)OC[C@@H]1C=C[C@H](n2cc(C)c(=O)[nH]c2=O)O1

IC50 (HeLa): 21.1 µM | IC50 (SMMC-7721): 30.5 µM | IC50 (HepG2 [2]): 24 µM | IC50 (SGC-7901 [3]): 10.2 µM | IC50 [4]: 28.9 µM
SMILES: COc1ccc(C(=O)c2ccc([N+](=O)[O-])cc2)cc1OC(=O)CCC(=O)OC[C@@H]1C=C[C@H](n2cc(C)c(=O)[nH]c2=O)O1

IC50 (HeLa): 6.51 µM | IC50 (SMMC-7721): 3.21 µM | IC50 (HepG2 [2]): 11.1 µM | IC50 (SGC-7901 [3]): 4.19 µM
SMILES: COc1ccc(C(=O)c2cccc(Cl)c2)cc1OC(=O)CCC(=O)OC[C@@H]1C=C[C@H](n2cc(C)c(=O)[nH]c2=O)O1

IC50 (HeLa): 2.65 µM | IC50 (SMMC-7721): 2.86 µM | IC50 (HepG2 [2]): 6.85 µM | IC50 (SGC-7901 [3]): 2.27 µM | IC50 [4]: 6.43 µM
SMILES: COc1cc(OC)c(C(=O)c2ccc(OC)c(OC(=O)CCC(=O)OC[C@@H]3C=C[C@H](n4cc(C)c(=O)[nH]c4=O)O3)c2)cc1OC

IC50 (HeLa): 17.8 µM | IC50 (SMMC-7721): 22.6 µM | IC50 (HepG2 [2]): 20.3 µM | IC50 (SGC-7901 [3]): 8.25 µM
SMILES: COc1ccc(C(=O)c2ccc(F)cc2)cc1OC(=O)CCC(=O)OC[C@@H]1C=C[C@H](n2cc(C)c(=O)[nH]c2=O)O1

IC50 (HeLa): 1.58 µM | IC50 (SMMC-7721): 0.82 µM | IC50 (HepG2 [2]): 3.15 µM | IC50 (SGC-7901 [3]): 0.77 µM | IC50 [4]: 7.01 µM
SMILES: COc1cccc(C(=O)c2ccc(OC)c(OC(=O)CCC(=O)OC[C@@H]3C=C[C@H](n4cc(C)c(=O)[nH]c4=O)O3)c2)c1
Activity (SGC-7901 [5]): 42.6% | Activity (SGC-7901 [6]): 28.5% | Activity (SGC-7901 [7]): 37.1% | Activity (SGC-7901 [8]): 30% | Activity (SGC-7901 [9]): 32.9% | Activity (SGC-7901 [10]): 33.2% | Activity (SGC-7901 [11]): 26.4% | viability at 4 µM (SGC-7901 [12]): 40.2% | Activity (SGC-7901 [13]): 0.282% | Activity (SGC-7901 [14]): 19.7% | Activity (SGC-7901 [15]): 18.3% | viability at 2 µM (SGC-7901 [16]): 61.8% | Activity (SGC-7901 [17]): 0.07% | Activity (SGC-7901 [18]): 5.96% | Activity (SGC-7901 [19]): 7.34% | viability at 1 µM (SGC-7901 [20]): 86.6% | Activity (SGC-7901 [21]): 0.3% | Activity (SGC-7901 [22]): Active | Activity (SGC-7901 [23]): 28.9% | Activity (SGC-7901 [24]): 15.8% | Activity (SGC-7901 [25]): 60.9% | Activity (SGC-7901 [26]): 23.2% | Activity (CCRF S-180 [27]): 1.2 g | Activity (HepG2 [28]): 1.04 g | inhibition in vivo at 60 mg/kg (CCRF S-180 [29]): 40.6% | inhibition in vivo at 60 mg/kg (HepG2 [30]): 48.5% | Activity [31]: 24.25 g | Activity [32]: 26.34 g
